The text below walks through data of ChEMBL document CHEMBL1123620, “Renin inhibitors. Statine-containing tetrapeptides with varied hydrophobic carboxy termini” (J Med Chem, 1987).

In assay [1] the target is T1, Renin (Homo sapiens, UniProt P00797).
T1 sequence (P00797 whole entry): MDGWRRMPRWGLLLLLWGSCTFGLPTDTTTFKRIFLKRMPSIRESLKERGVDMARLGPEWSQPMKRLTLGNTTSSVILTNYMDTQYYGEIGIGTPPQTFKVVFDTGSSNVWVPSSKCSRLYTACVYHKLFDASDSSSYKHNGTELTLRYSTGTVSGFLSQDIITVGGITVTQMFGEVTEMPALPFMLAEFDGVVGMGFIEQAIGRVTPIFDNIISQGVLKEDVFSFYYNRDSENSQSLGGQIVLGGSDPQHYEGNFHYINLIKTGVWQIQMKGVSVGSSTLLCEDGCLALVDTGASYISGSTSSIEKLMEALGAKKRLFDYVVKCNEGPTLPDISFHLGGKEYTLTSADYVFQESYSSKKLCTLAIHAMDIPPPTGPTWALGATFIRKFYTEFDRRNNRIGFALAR
Description: Inhibition of purified human kidney renin, radioimmunoassay using a synthetic tetradecapeptide renin substrate at 10e-9 M concentration.

A further assay deals with Renin (Sus scrofa). As to the kind of experiment: Inhibition of hog kidney renin at 10e-9 M concentration. The conditions noted are these: read-out: I50.
In assay [2] the target is T1, Renin. As to the kind of experiment: Inhibition of purified human kidney renin, radioimmunoassay using the natural substrate partially pure angiotensinogen at 10e-9 M concentration. An outline of the steps:
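Purified human kidney renin (0.02 ng) with 500 ng partially purified human angiotensinogen (0.08 μM, about 1% pure), 60 min at 37°C in 0.1 M citrate phosphate, pH 7.20. Inhibitor added in 10% methanol or DMF. Quenched by boiling for 1 min.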

Assay [3] addresses T1, Renin. As to the kind of experiment: Inhibition of purified human kidney renin, fluorometric assay using a synthetic tetradecapeptide renin substrate at 10e-9 M concentration. An outline of the steps:
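Purified human kidney renin with synthetic tetradecapeptide substrate, read fluorometrically for peptidal amino termini, at 37°C in 0.10 M citrate phosphate, pH 7.20. Ki from linear I/V vs. [I] plots, assuming competitive inhibition. Estimated error ±20%.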

For assay [4], the target named is T1, Renin. As to the kind of experiment: Inhibition of human plasma renin at 10e-9 M concentration. To be noted: read-out: I50. In a few lines: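 Human plasma renin acting on endogenous plasma angiotensinogen at pH 7.4 (phosphate), 37°C. Renin and substrate levels were not measured. 8-Hydroxyquinoline or phenylmethanesulfonyl fluoride served as angiotensinase inhibitor. Angiotensin I was measured by radioimmunoassay. I50 values were generally reproducible within ±30%.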

On to `CC(C)CC(NC(=O)[C@H](Cc1c[nH]cn1)NC(=O)[C@H](Cc1ccccc1)NC(=O)OC(C)(C)C)C(O)CC(=O)N[C@@H](CC(C)C)C(=O)NC(C)C(O)c1ccccc1` (stereo not given in full), for which the inhibitory constant (Ki) is 36 nM at Renin [1], 220 nM at Renin [2] and 67 nM at Renin [3]. Also, the IC50 came to 480 nM at Renin (Sus scrofa) and 178 nM on Renin [4].

Regarding `CC(C)CC(NC(=O)[C@H](Cc1c[nH]cn1)NC(=O)[C@H](Cc1ccccc1)NC(=O)OC(C)(C)C)C(O)CC(=O)N[C@@H](CC(C)C)C(=O)NC1CCN(Cc2ccccc2)CC1` (stereo not given in full), the figures for the inhibition constant Ki on Renin [1], at Renin [2] and on Renin [3] were 0.04 nM, 97 nM and 0.064 nM, respectively. For the same compound, the IC50 on Renin (Sus scrofa) stood at 280 nM; at Renin [4] it was 127 nM.

As to `CC(C)CC(NC(=O)[C@H](Cc1cnc[nH]1)NC(=O)[C@H](Cc1ccccc1)NC(=O)OC(C)(C)C)C(O)CC(=O)N[C@@H](CC(C)C)C(=O)NC(C)c1ccccc1` (single isomer, unassigned; (+)), the figures for the Ki at Renin [1], at Renin [2] and on Renin [3] were 6 nM, 100 nM and 19 nM, respectively. Moreover, the IC50 is 14 nM at Renin (Sus scrofa) and 49 nM on Renin [4].

`C=C1c2ccccc2CC(NC(=O)[C@H](CC(C)C)NC(=O)CC(O)C(CC(C)C)NC(=O)[C@H](Cc2c[nH]cn2)NC(=O)[C@H](Cc2ccccc2)NC(=O)OC(C)(C)C)c2ccccc21` (stereo not given in full): the Ki was 520 nM on Renin [1], 320 nM on Renin [2] and 120 nM at Renin [3]. For the same compound, the IC50 on Renin (Sus scrofa) stood at 5.8 nM; on Renin [4] it was 569 nM.

As usually defined, the Ki is a measure of affinity in units of concentration, obtained from inhibition or displacement. Lower therefore signals a stronger hold on the target.
